Assays:
HL-60 = assay: Cytotoxicity against human HL60 cells assessed as reduction in cell viability after 72 hrs by MTT assay; format: functional, cell-based; conditions: HL-60, 72 h
Outline: (§1)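 MTT viability assay. Cancer lines grown in RPMI 1640 and L929 fibroblasts in DMEM, each with 10% FBS, 2 mM glutamine, penicillin/streptomycin, 37 °C, 5% CO2. PBMC were taken from healthy donors by density-gradient centrifugation, kept in RPMI with 20% FBS and stimulated with 2% phytohemagglutinin. Cells were exposed 72 h (0.01–27.32 µM). MTT 0.5 mg/mL for 3 h, absorbance read at 550 nm. IC50 with 95% CI from nonlinear regression; triplicate, ≥3 independent experiments.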

PC-3 = assay: Cytotoxicity against human PC3 cells assessed as reduction in cell viability after 72 hrs by MTT assay; format: functional, cell-based; conditions: PC-3, 72 h; outline: as §1
NCI-H460 = assay: Cytotoxicity against human NCI-H460 cells assessed as reduction in cell viability after 72 hrs by MTT assay; conditions: NCI-H460, 72 h
HCT-116 = assay: Cytotoxicity against human HCT116 cells assessed as reduction in cell viability after 72 hrs by MTT assay; format: functional, cell-based; conditions: HCT-116, 72 h; outline: as §1
L929 = assay: Cytotoxicity against mouse L929 cells assessed as reduction in cell viability after 72 hrs by MTT assay; format: cell-based; conditions: L929, 72 h; outline: as §1
SF-295 = assay: Cytotoxicity against human SF295 cells assessed as reduction in cell viability after 72 hrs by MTT assay; conditions: SF-295, 72 h
PBMC = assay: Cytotoxicity against human PBMC cells assessed as reduction in cell viability after 72 hrs by MTT assay
OVCAR-8 = assay: Cytotoxicity against human OVCAR8 cells assessed as reduction in cell viability after 72 hrs by MTT assay; conditions: OVCAR-8, 72 h
Jurkat = assay: Cytotoxicity against human Jurkat cell viability after 72 hrs by MTT assay
MX1 = assay: Cytotoxicity against human MX1 cells assessed as reduction in cell viability after 72 hrs by MTT assay; conditions: MX1, 72 h

Q: What does the source list for `Cc1ccc(-c2cn(-c3ccc(C)cc3)c3c2C(=O)c2ccccc2C3=O)cc1`?
A: IC50 (HL-60): > 11.3 µM; IC50 (PC-3): > 11.3 µM; IC50 (NCI-H460): > 11.3 µM; IC50 (HCT-116): > 11.3 µM; IC50 (L929): > 11.3 µM; IC50 (SF-295): > 11.3 µM; IC50 (PBMC): > 11.3 µM

Q: Which results are given for `CCOC(=O)Cc1oc2c(c1/C=C/c1ccccc1)C(=O)c1ccccc1C2=O`?
A: IC50 (HL-60): 10.7 µM; IC50 (PC-3): > 13 µM; IC50 (NCI-H460): > 13 µM; IC50 (HCT-116): > 13 µM; IC50 (L929): > 13 µM; IC50 (SF-295): > 13 µM; IC50 (PBMC): > 13 µM

Q: Which IC50 (HL-60) does the source give for `COc1ccc(-n2cc(-c3ccc(C)cc3)c3c2C(=O)c2ccccc2C3=O)cc1` here?
A: The IC50 was greater than 12.7 µM.

Q: What about the IC50 (PC-3) of the same compound?
A: The IC50 was greater than 12.7 µM.

Q: And the IC50 (NCI-H460)?
A: The IC50 was greater than 12.7 µM.

Q: And the IC50 (HCT-116)?
A: Its IC50 is greater than 12.7 µM.

Q: What about the IC50 (L929) of the same compound?
A: Its IC50 is greater than 12.7 µM.

Q: What about the IC50 (SF-295) of the same compound?
A: Its IC50 is greater than 12.7 µM.

Q: And the IC50 (PBMC)?
A: The IC50 was greater than 12.7 µM.

Q: `CCOC(=O)Cc1oc2c(c1-c1cccs1)C(=O)c1ccccc1C2=O` was tested. Which IC50 (HL-60) did it give?
A: Its IC50 is 5.91 µM.

Q: What about the IC50 (PC-3) of the same compound?
A: The IC50 was greater than 27.3 µM.

Q: What about the IC50 (NCI-H460) of the same compound?
A: The IC50 was 9.09 µM.

Q: And the IC50 (HCT-116)?
A: Its IC50 is 13.7 µM.

Q: And the IC50 (L929)?
A: The IC50 was greater than 27.3 µM.

Q: What about the IC50 (SF-295) of the same compound?
A: Its IC50 is greater than 27.3 µM.

Q: What about the IC50 (PBMC) of the same compound?
A: The IC50 was greater than 27.3 µM.

Q: For `CCOC(=O)Cc1c(-c2ccc(OC)c(OC)c2)c2c(n1-c1ccc(Br)cc1)C(=O)c1ccccc1C2=O`, which IC50 (HL-60) is on record?
A: The IC50 was greater than 17.4 µM.

Q: And the IC50 (PC-3)?
A: Its IC50 is greater than 17.4 µM.

Q: And the IC50 (NCI-H460)?
A: Its IC50 is greater than 17.4 µM.

Q: What about the IC50 (HCT-116) of the same compound?
A: The IC50 was greater than 17.4 µM.

Q: And the IC50 (L929)?
A: Its IC50 is greater than 17.4 µM.

Q: And the IC50 (SF-295)?
A: Its IC50 is 6.45 µM.

Q: What about the IC50 (PBMC) of the same compound?
A: The IC50 was greater than 17.4 µM.

Q: How did the IC50 (HL-60) turn out when `CCOC(=O)Cc1c(-c2ccccc2)c2c(n1-c1ccc(C)cc1)C(=O)c1ccccc1C2=O` was run?
A: Its IC50 is greater than 11.1 µM.

Q: What about the IC50 (PC-3) of the same compound?
A: Its IC50 is greater than 11.1 µM.

Q: What about the IC50 (NCI-H460) of the same compound?
A: The IC50 was greater than 11.1 µM.

Q: And the IC50 (HCT-116)?
A: Its IC50 is greater than 11.1 µM.

Q: What about the IC50 (L929) of the same compound?
A: Its IC50 is greater than 11.1 µM.

Q: What about the IC50 (SF-295) of the same compound?
A: The IC50 was greater than 11.1 µM.

Q: And the IC50 (PBMC)?
A: Its IC50 is greater than 11.1 µM.

Q: `CCOC(=O)Cc1c(-c2ccc(OC)c(OC)c2)c2c(n1-c1ccc(Cl)cc1)C(=O)c1ccccc1C2=O` was tested. Which IC50 (HL-60) did it give?
A: Its IC50 is greater than 9.45 µM.

Q: And the IC50 (PC-3)?
A: The IC50 was greater than 9.45 µM.

Q: What about the IC50 (NCI-H460) of the same compound?
A: Its IC50 is greater than 9.45 µM.

Q: What about the IC50 (HCT-116) of the same compound?
A: The IC50 was greater than 9.45 µM.

Q: And the IC50 (L929)?
A: Its IC50 is greater than 9.45 µM.

Q: And the IC50 (SF-295)?
A: Its IC50 is greater than 9.45 µM.

Q: What about the IC50 (PBMC) of the same compound?
A: The IC50 was greater than 9.45 µM.

Q: Which results are given for `CCOC(=O)Cc1c(-c2ccco2)c2c(n1-c1ccccc1)C(=O)c1ccccc1C2=O`?
A: IC50 (HL-60): > 11.8 µM; IC50 (PC-3): > 11.8 µM; IC50 (NCI-H460): > 11.8 µM; IC50 (HCT-116): > 11.8 µM; IC50 (L929): > 11.8 µM; IC50 (SF-295): > 11.8 µM; IC50 (PBMC): > 11.8 µM

Q: What does the source list for `CSc1ccc(-c2coc3c2C(=O)c2ccccc2C3=O)cc1`?
A: IC50 (HL-60): 3.09 µM; IC50 (PC-3): 2.49 µM; IC50 (OVCAR-8): 4.09 µM; IC50 (Jurkat): 2.18 µM; IC50 (NCI-H460): 4.68 µM; IC50 (MX1): 4.74 µM; IC50 (HCT-116): 6.03 µM; IC50 (L929): > 15.6 µM; IC50 (SF-295): 3.43 µM; IC50 (PBMC): > 15.6 µM

Q: Which results are given for `CCCCn1cc(-c2ccc(Cl)cc2)c2c1C(=O)c1ccccc1C2=O`?
A: IC50 (HL-60): > 13.8 µM; IC50 (PC-3): > 13.8 µM; IC50 (HCT-116): > 13.8 µM; IC50 (L929): > 13.8 µM

Q: What does the source list for `COc1ccc(-c2cn(-c3ccc(OC)cc3)c3c2C(=O)c2ccccc2C3=O)cc1`?
A: IC50 (HL-60): > 12.2 µM; IC50 (PC-3): > 12.2 µM; IC50 (NCI-H460): > 12.2 µM; IC50 (HCT-116): > 12.2 µM; IC50 (L929): > 12.2 µM; IC50 (SF-295): > 12.2 µM; IC50 (PBMC): > 12.2 µM

Q: How did the IC50 (HL-60) turn out when `CCOC(=O)Cc1oc2c(c1-c1ccc(OC)cc1)C(=O)c1ccccc1C2=O` was run?
A: Its IC50 is greater than 12.8 µM.

Q: And the IC50 (PC-3)?
A: The IC50 was greater than 12.8 µM.

Q: And the IC50 (NCI-H460)?
A: Its IC50 is greater than 12.8 µM.

Q: And the IC50 (HCT-116)?
A: Its IC50 is greater than 12.8 µM.

Q: And the IC50 (L929)?
A: The IC50 was greater than 12.8 µM.

Q: And the IC50 (SF-295)?
A: Its IC50 is greater than 12.8 µM.

Q: And the IC50 (PBMC)?
A: The IC50 was greater than 12.8 µM.

Q: What does the source list for `Cc1ccc(-c2cn(-c3ccc(Br)cc3)c3c2C(=O)c2ccccc2C3=O)cc1`?
A: IC50 (HL-60): > 12.1 µM; IC50 (PC-3): > 12.1 µM; IC50 (NCI-H460): > 12.1 µM; IC50 (HCT-116): > 12.1 µM; IC50 (L929): > 12.1 µM; IC50 (SF-295): > 12.1 µM; IC50 (PBMC): > 12.1 µM

Q: `CCOC(=O)Cc1c(-c2cc(OC)c(OC)c(OC)c2)c2c(n1-c1cccc(Br)c1)C(=O)c1ccccc1C2=O` was tested. Which IC50 (HL-60) did it give?
A: Its IC50 is greater than 8.29 µM.

Q: And the IC50 (PC-3)?
A: Its IC50 is greater than 8.29 µM.

Q: What about the IC50 (NCI-H460) of the same compound?
A: The IC50 was greater than 8.29 µM.

Q: What about the IC50 (HCT-116) of the same compound?
A: Its IC50 is greater than 8.29 µM.

Q: And the IC50 (L929)?
A: Its IC50 is greater than 8.29 µM.

Q: And the IC50 (SF-295)?
A: Its IC50 is greater than 8.29 µM.

Q: What about the IC50 (PBMC) of the same compound?
A: Its IC50 is greater than 8.29 µM.

Q: `CCOC(=O)Cc1oc2c(c1-c1ccc(OC)c(OC)c1)C(=O)c1ccccc1C2=O` was tested. Which IC50 (HL-60) did it give?
A: The IC50 was 3.97 µM.

Q: What about the IC50 (PC-3) of the same compound?
A: Its IC50 is greater than 11.9 µM.

Q: What about the IC50 (NCI-H460) of the same compound?
A: Its IC50 is 7.53 µM.

Q: What about the IC50 (HCT-116) of the same compound?
A: The IC50 was 6.16 µM.

Q: And the IC50 (L929)?
A: Its IC50 is 8.47 µM.

Q: And the IC50 (SF-295)?
A: The IC50 was greater than 11.9 µM.

Q: What about the IC50 (PBMC) of the same compound?
A: Its IC50 is greater than 11.9 µM.

Q: Which IC50 (HL-60) does the source give for `CCOC(=O)Cc1c(-c2ccc(C)cc2)c2c(n1-c1ccc(C)cc1)C(=O)c1ccccc1C2=O` here?
A: Its IC50 is greater than 10.8 µM.

Q: What about the IC50 (PC-3) of the same compound?
A: Its IC50 is greater than 10.8 µM.

Q: What about the IC50 (NCI-H460) of the same compound?
A: The IC50 was greater than 10.8 µM.

Q: What about the IC50 (HCT-116) of the same compound?
A: The IC50 was greater than 10.8 µM.

Q: What about the IC50 (L929) of the same compound?
A: The IC50 was greater than 10.8 µM.

Q: What about the IC50 (SF-295) of the same compound?
A: The IC50 was greater than 10.8 µM.

Q: What about the IC50 (PBMC) of the same compound?
A: The IC50 was greater than 10.8 µM.

Q: Which results are given for `CCOC(=O)Cc1oc2c(c1-c1ccccc1)C(=O)c1ccccc1C2=O`?
A: IC50 (HL-60): 8.38 µM; IC50 (PC-3): > 13.9 µM; IC50 (NCI-H460): 8.86 µM; IC50 (HCT-116): 12.5 µM; IC50 (L929): > 13.9 µM; IC50 (SF-295): > 13.9 µM; IC50 (PBMC): > 13.9 µM

Q: How did the IC50 (HL-60) turn out when `COc1ccc(-n2cc(-c3ccco3)c3c2C(=O)c2ccccc2C3=O)cc1` was run?
A: The IC50 was greater than 13.5 µM.

Q: What about the IC50 (PC-3) of the same compound?
A: Its IC50 is greater than 13.5 µM.

Q: And the IC50 (NCI-H460)?
A: The IC50 was greater than 13.5 µM.

Q: And the IC50 (HCT-116)?
A: Its IC50 is greater than 13.5 µM.

Q: And the IC50 (L929)?
A: The IC50 was greater than 13.5 µM.

Q: And the IC50 (SF-295)?
A: Its IC50 is greater than 13.5 µM.

Q: What about the IC50 (PBMC) of the same compound?
A: The IC50 was greater than 13.5 µM.

Reference: ChEMBL document CHEMBL4152217, “Quinonoid compounds via reactions of lawsone and 2-aminonaphthoquinone with α-bromonitroalkenes and nitroallylic acetates: Structural diversity by C-ring modification and cytotoxic evaluation against cancer cells” (Eur J Med Chem, 2018)
